Reference: ChEMBL document CHEMBL4376812 (J Med Chem, 2019)

Tests used:
[1] = target: JAK1/TYK2 (Homo sapiens, UniProt P23458+P29597); assay: Inhibition of JAK1/TYK2 in human Kit225 T cells assessed as inhibition of STAT phosphorylation by luciferase reporter assay; assay type: cell-based
Summary of the method: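 T-cells carrying a stably integrated STAT-dependent luciferase reporter were stimulated with IFNα or IL-23 to measure TYK2/JAK1-dependent signalling. Dose–response curves gave IC50.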

[2] = target: Non-receptor tyrosine-protein kinase TYK2 (Homo sapiens, UniProt P29597); assay: Inhibition of TYK2 in human whole blood assessed as decrease in IFNalpha-induced STAT5 phosphorylation preincubated for 1 hr followed by stimulation with IFN-alpha for 15 mins by fluorescence analysis; assay type: tissue-based
Summary of the method: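 Human whole blood stimulated with IFNα; STAT5 phosphorylation was read in cells by staining and flow cytometry. IC50 from dose–response; mean of at least three experiments.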

[3] = Metabolic stability in mouse liver microsomes assessed as compound remaining incubated for 10 mins; assay type: ADME, Microsome; settings: read-out: Stability
Summary of the method: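 Mouse liver microsomal stability, reported as percent of parent remaining after a 10 min incubation. Values are means of at least three experiments unless otherwise noted.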

[4] = Permeability coefficient, Kp across apical to basolateral side in human Caco2 cells; assay type: ADME, cell-based; settings: Caco-2, read-out: permeability
Summary of the method: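 Caco-2 monolayer permeability measured in both directions, apical-to-basal and basal-to-apical, reported as Pc in nm/s. An efflux ratio was calculated from the two directions.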

[5] = target: Non-receptor tyrosine-protein kinase TYK2 (Mus musculus, UniProt Q9R117); assay: Inhibition of TYK2 in mouse whole blood assessed as decrease in IFNalpha-induced STAT1 phosphorylation preincubated for 1 hr followed by stimulation with IFN-alpha for 15 mins by fluorescence analysis; assay type: tissue-based
Summary of the method: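 Mouse whole blood stimulated with IFNα; STAT1 phosphorylation was measured by cellular staining and flow cytometry. Read as IC50.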

Sequence of JAK1/TYK2 (P23458 whole entry): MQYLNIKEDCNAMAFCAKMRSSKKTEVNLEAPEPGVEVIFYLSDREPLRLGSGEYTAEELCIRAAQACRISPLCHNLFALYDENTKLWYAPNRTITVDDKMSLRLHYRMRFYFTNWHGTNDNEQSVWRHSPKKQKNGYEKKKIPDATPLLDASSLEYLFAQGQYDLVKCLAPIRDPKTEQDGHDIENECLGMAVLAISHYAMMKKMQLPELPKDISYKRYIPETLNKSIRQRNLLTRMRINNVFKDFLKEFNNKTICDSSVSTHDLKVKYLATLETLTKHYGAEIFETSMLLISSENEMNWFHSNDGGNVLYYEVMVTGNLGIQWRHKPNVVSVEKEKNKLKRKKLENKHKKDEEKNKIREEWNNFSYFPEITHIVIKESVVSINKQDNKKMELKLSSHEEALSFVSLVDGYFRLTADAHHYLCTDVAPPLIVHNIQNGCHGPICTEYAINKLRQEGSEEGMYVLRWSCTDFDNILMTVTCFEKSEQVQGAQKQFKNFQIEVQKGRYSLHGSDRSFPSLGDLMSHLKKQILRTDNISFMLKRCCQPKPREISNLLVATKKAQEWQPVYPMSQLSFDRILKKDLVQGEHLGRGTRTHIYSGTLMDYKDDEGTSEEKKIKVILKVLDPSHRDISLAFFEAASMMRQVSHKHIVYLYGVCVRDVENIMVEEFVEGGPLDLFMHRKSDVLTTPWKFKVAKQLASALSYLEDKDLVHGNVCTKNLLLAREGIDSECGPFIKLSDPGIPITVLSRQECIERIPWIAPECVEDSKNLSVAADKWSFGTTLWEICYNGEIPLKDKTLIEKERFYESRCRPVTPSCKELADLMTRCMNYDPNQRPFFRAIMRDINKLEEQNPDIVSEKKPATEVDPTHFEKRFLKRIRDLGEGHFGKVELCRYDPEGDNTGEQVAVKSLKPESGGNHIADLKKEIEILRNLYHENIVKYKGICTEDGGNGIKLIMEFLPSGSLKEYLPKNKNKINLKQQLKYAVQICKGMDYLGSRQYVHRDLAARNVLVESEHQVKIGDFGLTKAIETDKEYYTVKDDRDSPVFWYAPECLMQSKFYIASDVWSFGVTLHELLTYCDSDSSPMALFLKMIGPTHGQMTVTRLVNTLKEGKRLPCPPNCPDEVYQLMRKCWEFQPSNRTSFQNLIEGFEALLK
Sequence of JAK1/TYK2 (P29597 whole entry): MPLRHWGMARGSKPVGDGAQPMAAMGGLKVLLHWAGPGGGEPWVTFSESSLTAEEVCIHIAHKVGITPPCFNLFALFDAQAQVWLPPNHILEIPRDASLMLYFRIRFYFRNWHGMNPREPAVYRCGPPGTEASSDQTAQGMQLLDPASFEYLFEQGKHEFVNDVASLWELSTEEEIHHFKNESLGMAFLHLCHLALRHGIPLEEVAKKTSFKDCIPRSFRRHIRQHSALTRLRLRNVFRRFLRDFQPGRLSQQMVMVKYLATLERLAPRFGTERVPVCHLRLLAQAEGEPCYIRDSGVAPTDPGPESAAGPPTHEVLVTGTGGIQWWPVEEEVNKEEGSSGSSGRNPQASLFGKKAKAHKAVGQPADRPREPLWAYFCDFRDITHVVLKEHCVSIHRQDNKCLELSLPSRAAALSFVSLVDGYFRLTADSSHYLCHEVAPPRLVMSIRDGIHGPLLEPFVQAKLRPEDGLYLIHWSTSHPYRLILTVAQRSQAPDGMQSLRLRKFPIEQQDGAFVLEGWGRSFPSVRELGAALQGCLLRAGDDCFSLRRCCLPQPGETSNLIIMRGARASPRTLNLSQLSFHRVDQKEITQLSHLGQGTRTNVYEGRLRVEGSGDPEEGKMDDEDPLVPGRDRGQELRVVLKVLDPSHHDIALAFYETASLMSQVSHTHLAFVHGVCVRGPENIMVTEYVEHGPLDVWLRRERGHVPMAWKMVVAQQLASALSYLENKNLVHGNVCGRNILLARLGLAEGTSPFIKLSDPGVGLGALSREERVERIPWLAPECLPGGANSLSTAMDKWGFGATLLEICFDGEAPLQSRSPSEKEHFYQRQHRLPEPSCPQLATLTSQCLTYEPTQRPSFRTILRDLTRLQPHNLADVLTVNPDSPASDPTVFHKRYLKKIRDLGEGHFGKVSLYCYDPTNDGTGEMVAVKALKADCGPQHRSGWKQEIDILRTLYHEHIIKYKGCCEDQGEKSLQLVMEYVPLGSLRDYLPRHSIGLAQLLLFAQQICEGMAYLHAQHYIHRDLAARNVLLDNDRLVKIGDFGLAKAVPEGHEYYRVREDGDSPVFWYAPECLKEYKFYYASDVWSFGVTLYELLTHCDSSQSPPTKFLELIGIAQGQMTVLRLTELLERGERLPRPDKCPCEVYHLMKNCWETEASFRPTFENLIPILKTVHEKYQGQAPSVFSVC
Sequence of Non-receptor tyrosine-protein kinase TYK2 (Homo sapiens, UniProt P29597) (P29597 whole entry): as above
Sequence of Non-receptor tyrosine-protein kinase TYK2 (Mus musculus, UniProt Q9R117) (Q9R117 whole entry): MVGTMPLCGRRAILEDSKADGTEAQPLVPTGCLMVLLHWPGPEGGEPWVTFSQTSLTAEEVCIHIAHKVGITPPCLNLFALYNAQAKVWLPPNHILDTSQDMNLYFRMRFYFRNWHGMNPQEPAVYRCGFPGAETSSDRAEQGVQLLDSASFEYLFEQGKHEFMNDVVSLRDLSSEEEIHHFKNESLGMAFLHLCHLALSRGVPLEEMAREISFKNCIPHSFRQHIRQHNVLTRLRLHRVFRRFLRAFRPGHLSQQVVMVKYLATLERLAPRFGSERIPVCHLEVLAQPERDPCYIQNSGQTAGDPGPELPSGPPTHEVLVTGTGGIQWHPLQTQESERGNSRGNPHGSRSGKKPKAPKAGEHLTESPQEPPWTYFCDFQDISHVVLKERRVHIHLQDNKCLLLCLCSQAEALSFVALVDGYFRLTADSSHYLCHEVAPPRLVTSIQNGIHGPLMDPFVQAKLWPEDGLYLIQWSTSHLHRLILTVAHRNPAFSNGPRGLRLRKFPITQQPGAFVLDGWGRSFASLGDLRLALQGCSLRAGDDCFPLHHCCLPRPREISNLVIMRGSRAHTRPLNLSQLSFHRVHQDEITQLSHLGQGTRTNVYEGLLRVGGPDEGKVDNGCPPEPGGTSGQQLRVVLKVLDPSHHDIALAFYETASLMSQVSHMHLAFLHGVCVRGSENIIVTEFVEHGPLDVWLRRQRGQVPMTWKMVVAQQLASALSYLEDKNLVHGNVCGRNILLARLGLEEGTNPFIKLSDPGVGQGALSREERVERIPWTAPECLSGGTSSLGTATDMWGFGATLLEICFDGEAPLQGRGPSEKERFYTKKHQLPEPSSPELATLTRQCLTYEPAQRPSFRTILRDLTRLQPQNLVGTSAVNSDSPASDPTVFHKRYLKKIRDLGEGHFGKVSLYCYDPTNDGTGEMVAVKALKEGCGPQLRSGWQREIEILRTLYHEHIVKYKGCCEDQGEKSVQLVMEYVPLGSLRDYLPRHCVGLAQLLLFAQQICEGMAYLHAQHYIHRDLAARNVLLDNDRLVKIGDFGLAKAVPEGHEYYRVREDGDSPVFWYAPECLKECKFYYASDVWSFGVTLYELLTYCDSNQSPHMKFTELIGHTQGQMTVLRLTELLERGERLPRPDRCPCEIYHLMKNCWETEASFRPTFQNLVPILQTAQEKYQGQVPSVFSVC

IC50 [1] [µM] | IC50 [2] [µM] | remaining at 10 min [3] [%] | Papp A→B [4] [nm/s] | IC50 [5] [µM] | Compound
0.028 | 0.28 |  |  |  | CCNC(=O)c1cccc(Nc2cc(Nc3cc(C)c(F)cn3)ncc2C(=O)NC)c1OC
0.047 | 0.14 |  |  |  | CNC(=O)c1cnc(Nc2cc(C)c(F)cn2)cc1Nc1cccc(C(=O)NC)c1OC
0.006 | 0.015 | 85 | 18 | 0.26 | CNC(=O)c1cnc(Nc2ccc(C#N)cn2)cc1Nc1cccc(-c2ncn(C)n2)c1OC
0.012 | 0.019 | 73 | < 15 | 0.73 | CNC(=O)c1cnc(Nc2cc(C)nc(C)n2)cc1Nc1cccc(-c2ncn(C)n2)c1OC
0.009 | 0.079 | 66 |  | 0.43 | CNC(=O)c1cnc(Nc2cc(C)c(F)cn2)cc1Nc1cccc(-c2ccn(C)n2)c1OC
0.016 | 0.15 | 29 |  |  | CNC(=O)c1cnc(Nc2cc(C)c(F)cn2)cc1Nc1cccc(-c2nncn2C)c1OC
0.078 | 0.23 |  | 50 |  | CNC(=O)c1cnc(Nc2ccc(F)cn2)cc1Nc1cccc(C(=O)NC)c1OC
0.015 | 0.087 | 9 |  | 0.38 | CNC(=O)c1cnc(Nc2cc(C)c(F)cn2)cc1Nc1cccc(-c2ncnn2C)c1OC
0.012 | 0.1 | 70 |  | 0.57 | CNC(=O)c1cnc(Nc2cc(C)c(F)cn2)cc1Nc1cccc(-c2nnc(C)o2)c1OC
0.014 | 0.016 | 93 | 23 | 0.33 | CNC(=O)c1cnc(NC(=O)C2CC2)cc1Nc1cccc(-c2ncn(C)n2)c1OC
0.13 | 0.75 |  |  |  | CNC(=O)c1cnc(Nc2cc(C)c(F)cn2)cc1Nc1cccc(C(=O)N(C)C)c1OC
0.004 | 0.012 | 80 |  | 0.13 | CNC(=O)c1cnc(Nc2cc(C)c(F)cn2)cc1Nc1cccc(-c2ncn(C)n2)c1OC
0.07 | 0.3 | 15 |  |  | CNC(=O)c1cnc(Nc2cc(C)c(F)cn2)cc1Nc1cccc(-c2ccnn2C)c1OC
> 10 | > 10 |  | < 15 |  | CNC(=O)c1cnc(Nc2ccc(F)cn2)cc1Nc1cccc(C(=O)O)c1OC
0.034 | 0.57 |  |  |  | CNC(=O)c1cnc(Nc2ccc(F)cn2)cc1Nc1cccc(C#N)c1OC
7.5 | > 10 |  |  |  | CNC(=O)c1cccc(Nc2cc(Nc3ccc(F)cn3)ncc2C(=O)NC)c1
